Source: PubChem
WT yeast gro inh = growth inhibition of WT strain, primary screen, mitochondrial fusion inhibitor project, WT and mutant strains, chemical genetic | mitochondrial fusion phenotypic screen | inhibition, % at 10 µM | 190,000 compounds, 2.1% hits | AID 1362, 2008; in the data active = inhibition above about 58%; tested in S. cerevisiae
Lmaj promast = Leishmania major promastigote growth inhibition, primary screen | Leishmania major promastigotes, resazurin fluorescence viability | inhibition, % at 10 µM | 200,000 compounds, 9% hits | AID 1063, 2008; in the data active = inhibition above about 50%;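 note: promastigotes grown with compound for 44 hours at 28 °C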
Diaphorase act = compounds boosting diaphorase resazurin reduction – biochemical, uHTS, resorufin fluorescence, counter-screen for diaphorase-coupled primary assays, primary screen; Diaphorase/resazurin coupled assay, 16 min; hits give high values; 1 = vehicle wells, 0 = NADH-free wells; AID 1229, 2008; activation factor at 20 µM; 190,000 compounds, 0.005% hits;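 active = diaphorase activity raised at least twofold by the compound at 20 µM; inactive = activation factor below 2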
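Material: Purified diaphorase enzyme from Clostridium kluyveri | Buffer or medium: 50 mM HEPES pH 7.4 with 4.542 mM MgCl2, 0.005% Tween 20 | Times: 16 min enzyme reaction, ambient temperature | Signal: Red resorufin fluorescence at 544/590 nm excitation/emission | Measure: Increased resorufin signal from activators or reducing compounds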
ROMK mod = ROMK potassium channel modulators, primary screen, cell-based, thallium flux, MLSMR library | B-score at 10 µM | Tet-inducible ROMK, thallium flux fluorescence; actives lie on both sides | ATP-sensitive inward rectifier potassium channel 1 (Homo sapiens), P48048 | AID 1918, 2009 | 130,000 compounds, 2% hits;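 active = signal ratio slope over the read window, or its plate-corrected B-score, at least 3 SD from the plate mean, either direction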;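 note: B-score of the F/F0 ratio slope over 7 to 12 s after thallium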
Target sequence (P48048 whole entry, looked up): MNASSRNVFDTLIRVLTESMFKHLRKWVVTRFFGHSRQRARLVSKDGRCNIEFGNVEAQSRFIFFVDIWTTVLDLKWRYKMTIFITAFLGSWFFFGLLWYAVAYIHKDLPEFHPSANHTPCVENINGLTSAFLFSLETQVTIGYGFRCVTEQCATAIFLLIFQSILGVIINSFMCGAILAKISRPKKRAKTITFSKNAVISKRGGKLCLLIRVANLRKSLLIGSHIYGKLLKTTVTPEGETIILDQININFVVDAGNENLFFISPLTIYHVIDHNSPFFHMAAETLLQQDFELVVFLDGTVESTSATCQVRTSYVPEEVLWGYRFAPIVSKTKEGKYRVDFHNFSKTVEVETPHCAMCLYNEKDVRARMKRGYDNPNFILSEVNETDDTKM
KCC2 mod = KCC2 cotransporter modulators, thallium flux, primary screen, cell-based, HEK293 KCC2, FluoZin-2 fluorescence, MLSMR; Solute carrier family 12 member 5 (Homo sapiens), Q9H2X9; KCC2 cells, thallium flux FluoZin-2 fluorescence; B-score of Tl+ flux slope (higher = more flux/activation; lower = inhibition) at 10 µM; 190,000 compounds, 2.2% hits;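 active = thallium flux slope and its plate-corrected score both differing from the plate sample mean at a set confidence after two filtering rounds, in either direction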;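 note: slope of fluorescence scaled to starting intensity during 10 to 20 s after thallium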
Diaphorase inh = diaphorase inhibitors and chemical oxidizers, primary screen, counter-screen for diaphorase-coupled primary assays, biochemical, uHTS, resorufin fluorescence. diaphorase resazurin-to-resorufin fluorescence, NADH, 16 min; bacterial (C. kluyveri) enzyme, not human. 190,000 compounds, 0.69% hits. inhibition, % at 20 µM. AID 1217, 2008;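 active = primary screen inhibition at 20 µM above a set limit, cut at about 50% in these data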
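Test system: bacterial diaphorase enzyme (C. kluyveri); Quantity: 0.14 U/mL diaphorase, enzyme working solution; Times: reaction incubation of 16 min at room temperature; Measured by: fluorescence of resorufin formed from resazurin, Ex 544/Em 590 nm; Benchmarks: positive control minus NADH, DMSO neutral control.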
Each line names hits and unclear results; the compound was inactive in the other large screens. The list is not random: actives were taken first. Their share in the collection is about 12%.

CCOc1ccc2[nH]c(=O)c(CN(Cc3cccs3)Cc3nnnn3C(C)(C)C)cc2c1	Lmaj promast 73
CCCS(=O)(=O)c1nc(S(=O)(=O)c2ccc(C)cc2)c(N2CCc3ccccc3C2)s1	Lmaj promast 61.4 (no result: ROMK mod)
O=C1c2ccccc2C2=Nc3ccccc3SC(c3cccc(F)c3)C12 (stereo not given)	WT yeast gro inh 84, Lmaj promast 89
S=C(NCc1ccco1)Nc1ccc(Cl)cc1Cl	none
C=CCOc1ccc(CNc2ccc(NC(=O)CCC)cc2)cc1OCC	none (no result: ROMK mod)
COc1ccc(Nc2ccc3c(c2)=NC2(CCCCC2)[N+]=3[O-])cc1	Lmaj promast 100.6, Diaphorase inh 72.8
CC(=O)CCc1oc2c([N+](=O)[O-])cccc2c1-c1ccc(C)o1	WT yeast gro inh 68.8
CS(=O)(=O)N1CCN(c2ncnc3c2cnn3-c2ccccc2)CC1	none
CCC(C)Oc1cccc(C(=O)Nc2ccccc2N2CCOCC2)c1 (stereo not given)	none (no result: ROMK mod)
Clc1ccc(OCCn2ccnc2)c(Br)c1	none
COc1ccc2[nH]c(=O)c(CN(Cc3cccs3)Cc3nnnn3C(C)(C)C)cc2c1	Lmaj promast 99
COc1cccc(/C=N/NC(=O)CN(CCc2ccccc2)S(=O)(=O)c2ccc(NC(C)=O)cc2)c1	none (no result: ROMK mod)
COc1ccc(OC)c(-c2csc(NC(=O)Cn3[nH]c(=O)c4ccccc4c3=O)n2)c1	none
CC(=O)N(\C=C/C=C/C=C1\Sc2ccccc2C1=O)c1ccccc1	Diaphorase inh 53
Cn1c(=O)oc2cc(S(=O)(=O)NCCC(=O)Nc3ccc4c(c3)OCCO4)ccc21	none (no result: ROMK mod)
C=CCn1c(SCC(=O)Nc2ccccc2-c2ccccc2)nc2cc(C(=O)O)ccc2c1=O	none
O=C(Nc1ccccc1)c1ccc(NCCN2C(=O)CCC2=O)c([N+](=O)[O-])c1	none
Cn1c(=O)c2c(nc(N/N=C/c3ccc(OC(=O)c4ccco4)cc3)n2Cc2ccccc2)n(C)c1=O	Lmaj promast 61
COc1ccc(C(=O)NC(C(=O)NCc2ccccc2OC)C(C)C)cc1 (stereo not given)	none
C=CCOc1ccc2c(c1)C(=NO)c1cc(OCC=C)ccc1-2	Lmaj promast 96 (no result: KCC2 mod)
COc1ccc(S(=O)(=O)N2CCCCC2)cc1	none (no result: ROMK mod)
COc1ccc(C(=O)NC(C)(C)C)cc1S(=O)(=O)N1CCCC1	none
O=S(=O)(NC1CC1)c1ccc(S(=O)(=O)N(Cc2ccccn2)C2CCCC2)cc1	none (no result: WT yeast gro inh)
COC(=O)[C@@H](NC(=O)Nc1cccc(Br)c1)C(C)C	none
CCc1cccc(C)c1NC(=O)CO/N=C(\C)c1cc2ccccc2o1	Lmaj promast 70 (no result: ROMK mod)
CCN(Cc1ccccc1)S(=O)(=O)c1cc(C(=O)c2c(N)n(C)c(=O)n(C)c2=O)ccc1OC	none
Cc1sc2nc(CN3CCCCC3)nc(N3CCN(C(=O)c4ccco4)CC3)c2c1C	none
Cc1ccc(NC(=S)N(Cc2cccs2)Cc2cc3cc(C)ccc3[nH]c2=O)cc1	Lmaj promast 79
O=C(Nc1cc2c(cc1Cl)OCCCO2)c1ccc(F)cc1	none
Cc1ccc(-n2c(SCC(=O)N3Cc4ccccc4CC3C(=O)O)nnc2-c2cccnc2)c(C)c1 (stereo not given)	none (no result: ROMK mod)
CCOC(=O)Cc1c(Sc2ccccc2)c2ccccc2n1C	WT yeast gro inh 66 (no result: ROMK mod)
CC(C)CC(=O)Nc1ccccc1-c1nnn(CC(=O)N2CCc3ccccc3C2)n1	KCC2 mod -3.8 (no result: ROMK mod)
COc1ccccc1CNC(=S)NC1CCCC1	none (no result: ROMK mod)
CC(/C=C/c1ccco1)=N/NC(=O)CNc1ccccc1C	none
COc1ccc(CC2(CO)CCN(Cc3cnn(-c4ccccc4)c3)CC2)cc1	Lmaj promast 87
CCN(CC)S(=O)(=O)c1ccc(OCCNS(C)(=O)=O)cc1	none
O=C(N/N=C/c1cc(Br)ccc1O)Nc1ccccc1	none (no result: ROMK mod)
COc1ccc(-c2cn(-c3ccc(OC)cc3)c3[n+]2-c2ccccc2CC3)cc1	Lmaj promast 100.0 (no result: ROMK mod)
Cc1cc2c(cc1C)C(c1cccc([N+](=O)[O-])c1)CC(=O)N2 (stereo not given)	Lmaj promast 52.6 (no result: ROMK mod)
CC(=O)c1c(C)[nH]c(C(=O)CSc2nnc(-c3cccs3)n2Cc2ccccc2)c1C	Lmaj promast 78
Cc1noc(C)c1S(=O)(=O)N(CC(=O)Nc1ccc2c(c1)OCO2)c1ccc(C(C)C)cc1	none (no result: ROMK mod)
CC1(C)CC(NCc2ccc3c(c2)OCO3)CCO1 (stereo not given)	Lmaj promast 84 (no result: ROMK mod)
COCCCNC(=O)Nc1ccc(Br)cc1Cl	none (no result: ROMK mod)
O=c1[nH]c2ccccc2nc1C(Nc1ccccc1)c1ccccc1 (stereo not given)	none (no result: WT yeast gro inh, Lmaj promast, Diaphorase act, ROMK mod, Diaphorase inh)
COc1ccc2[nH]c3nc(SCc4nnc(-c5ccc(C)cc5)o4)nnc3c2c1	none
CC(C)Cn1c(SCC(=O)N2CCc3ccccc3C2)nc2cc(Cl)ccc2c1=O	Lmaj promast 91
Cn1c(Cc2ccccc2)nnc1SCC(=O)c1ccc(Br)s1	WT yeast gro inh 63 (no result: ROMK mod, KCC2 mod)
Cc1ccc(-c2nnc(SCc3ccccc3F)o2)cc1	WT yeast gro inh 60 (no result: ROMK mod, KCC2 mod)
CN(C)C(=O)CSc1nnc(CCCCCNC(=O)OC(C)(C)C)o1	WT yeast gro inh 65 (no result: ROMK mod)
Cc1onc(-c2ccccc2)c1C(=O)N/N=C/C(Br)=C/c1ccccc1	WT yeast gro inh 82
C[C@@H](C(=O)N1CCNCC1)n1cc(CCCN=C(N)N)nn1	KCC2 mod 2 (no result: ROMK mod)
CCOc1cccc(C(=O)NC(=S)Nc2cccnc2)c1	none
COc1cc(/C=C(\C#N)c2nc3ccccc3n2C)cc(OC)c1O	ROMK mod -4.1, KCC2 mod -6.9
CCOC(=O)c1nc(NCc2ccccc2)c2ccccc2n1	Lmaj promast 52.3
Cn1cc(CNCc2cnc3ccccn23)c(-c2ccc(Oc3ccccc3)cc2)n1	none
O=C(N/N=C\c1ccc(-c2ccccc2[N+](=O)[O-])o1)C1COc2ccccc2O1 (stereo not given)	Lmaj promast 51.6 (no result: ROMK mod)
COc1ccc(CCNC(=O)c2ccc3c(SCC(=O)O)c4c(nc3c2)CCCC4)cc1OC	Diaphorase inh 68.1 (no result: ROMK mod)
CC1(C)CC(O)(CCNCc2ccc3c(c2)OCO3)CCO1 (stereo not given)	Lmaj promast 83 (no result: ROMK mod, KCC2 mod)
CCOc1cccc(/C=N/NC(=S)Nc2cc(S(=O)(=O)N3CCOCC3)ccc2N2CCOCC2)c1O	Lmaj promast 85 (no result: ROMK mod)
C=CCn1c(SCN2C(=O)c3ccccc3C2=O)nc2ccc(Cl)cc2c1=O	KCC2 mod 41.7
COc1ccccc1N1CCN(C(=O)/C=C/c2cccc([N+](=O)[O-])c2)CC1	none (no result: WT yeast gro inh, Lmaj promast, Diaphorase act, Diaphorase inh)
